# Published values pooled from the literature.
# Compare with care: the assays were run in different laboratories.
# Read-out: cell growth or viability
Compound,cell line,assay,setting,IC50
C=CC(=O)N1CCN(c2nc(=O)n(-c3c(C)ccnc3C(C)C)c3nc(-c4c(O)cccc4F)c(F)cc23)[C@@H](C)C1,KYSE-410,ATP luminescence,,0.0676 µM
COc1cc2c3c(n(CCCN4CCOCC4)c(=O)c2cc1OC)-c1nc2c(cc1C3=O)OCO2,RS4-11,MTS,72 h,0.283 µM
C=CC(=O)Nc1cc(Nc2nccc(-c3cn(C)c4ccccc34)n2)c(OC)cc1N(C)CCN(C)C,NCI-H460,,72 h,5.38 µM
Cc1cc(/C=C/C#N)cc(C)c1Nc1ccnc(Nc2ccc(C#N)cc2)n1,HNE1,MTT,48 h,14.1 µM
N#Cc1cc(/C=N/NC(=N)N/N=C/c2ccc(OC(F)(F)F)cc2)ccc1F,L6,resazurin,70 h,7.05 µM
CN1C(=O)CCC(N2Cc3c(C#CC4CCN(C(=O)[C@H]5CC[C@H](NC(=O)[C@@H]6NC7(CCCCC7)[C@@]7(C(=O)Nc8cc(Cl)ccc87)[C@H]6c6cccc(Cl)c6F)CC5)CC4)cccc3C2=O)C1=O (stereo partly drawn),RS4-11,,,0.751 µM
COc1cc2c3c(n(CCCNC(C)C)c(=O)c2cc1OC)-c1nc2c(cc1C3=O)OCO2,RS4-11,MTS,72 h,0.053 µM
COc1cc2nc(N3CCN(C(=O)C4COc5ccccc5O4)CC3)nc(N)c2cc1OC (stereo not drawn),HK-1,MTT,48 h,31.7 µM
N#Cc1cccc(CC=NNC(=N)NN=CCc2cccc(C#N)c2)c1,L6,resazurin,70 h,2.63 µM
O=C1CCN2C(=O)c3ccccc3C2C(=O)Nc2ccc(F)cc21 (stereo not drawn),L6,,,> 310 µM
COc1cc2nc(N3CCN(C(=O)c4ccco4)CC3)nc(N)c2cc1OC,HNE1,MTT,48 h,41.6 µM
COc1cc2c3c(n(CCCn4ccnc4)c(=O)c2cc1OC)-c1nc2c(cc1C3=O)OCO2,RS4-11,MTS,72 h,0.12 µM
CO/N=C1/CCN2C(=O)c3ccccc3C2C(=O)Nc2ccccc21 (stereo not drawn),L6,,,> 300 µM
CC(C)C[C@@H]1NC(=O)CNC(=O)[C@H](CC(N)=O)NC(=O)[C@H](CCCNC(=N)N)NC(=O)[C@H]([C@@H](C)O)NC(=O)[C@@H]2CSSC[C@@H]3NC(=O)[C@H]([C@@H](C)O)NC(=O)CNC(=O)CNC(=O)[C@H](C(C)C)NC(=O)[C@@H]4CSSC[C@H](NC(=O)[C@H]([C@@H](C)O)NC(=O)[C@H](CSSC[C@H](NC(=O)[C@H](C(C)C)NC(=O)[C@@H]5CCCN5C1=O)C(=O)NCC(=O)N[C@@H](CCC(=O)O)C(=O)N[C@@H]([C@@H](C)O)C(=O)N4)NC(=O)CNC(=O)[C@@H]1CCCN1C(=O)[C@H]([C@@H](C)O)NC(=O)[C@H](CC(N)=O)NC3=O)C(=O)N[C@@H](CO)C(=O)N[C@@H](Cc1c[nH]c3ccccc13)C(=O)N1CCC[C@H]1C(=O)N[C@@H](C(C)C)C(=O)N2,Sf9,MTT,24 h,2.8 µM
CO[C@]12C[C@@H](COC(=O)c3cncc(Br)c3)CN(C)[C@@H]1Cc1cn(C)c3cccc2c13,HK-1,MTT,48 h,5.99 µM
C=C(F)C(=O)N1CCN(c2nc(OC[C@@H]3CCCN3C)nc3c2CCN(c2cccc4cccc(Cl)c24)C3)C[C@@H]1CC#N,KYSE-410,ATP luminescence,,3.07 µM
Cc1c(C(=O)O)ccc2c3n(nc12)[C@@H]1[C@H](C3)N(CC2CC2)[C@@]2(C(=O)Nc3cc(Cl)ccc32)[C@H]1c1cccc(Cl)c1F,Colon 26,resazurin,72 h,0.259 µM
O=C1c2ccccc2C23C(=O)Nc4ccccc4C2(O)CCN13 (stereo not drawn),L6,,,> 330 µM
N=C(NN=Cc1ccc(N2CCOCC2)cc1)NN=Cc1ccc(N2CCOCC2)cc1,L6,resazurin,70 h,2.3 µM
CN1C(=O)C2c3ccccc3C(=O)N2CCC(=O)c2ccccc21 (stereo not drawn),L6,,,> 300 µM
N#Cc1cc(C=NNC(=N)NN=Cc2ccc(F)c(C#N)c2)ccc1F,L6,resazurin,70 h,5.95 µM
CC1(C)CCC(CN2CCN(c3ccc(C(=O)NS(=O)(=O)c4ccc(NCC5CCOCC5)c([N+](=O)[O-])c4)c(Oc4cnc5[nH]ccc5c4)c3)CC2)=C(c2ccc(Cl)cc2)C1,RS4-11,ATP luminescence,48 h,0.0045 µM
CC12C(=O)Nc3ccccc3C(=O)CCN1C(=O)c1ccccc12 (stereo not drawn),L6,,,> 300 µM
N=C(N/N=C/c1ccc(Oc2ccc(Cl)cc2)cc1)N/N=C/c1ccc(Oc2ccc(Cl)cc2)cc1,L6,resazurin,70 h,3.18 µM
